# Test results: article PMC7686291 (Psychopharmacology, 2020)
# Structures can show the parent of a compound that is named as a salt.
# Key:
# [1] = target: dopamine transporters (DAT) (Rattus norvegicus, UniProt P23977); test: Transporter release assay, [3H]MPP+ via DAT, rat brain synaptosomes; type: biochemical; settings: for Emax: read-out: DAT release %Emax; for Times more potent than MDA at DAT release / Times more potent than MDMA at DAT release: ratio of EC50 values, synaptosomes; for DAT release %Emax: % of maximal release defined with 10 μM tyramine
# In short: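 Striatal synaptosomes from male Sprague-Dawley rats, prepared in 10% sucrose containing 1 μM reserpine; no unlabeled blockers added. Loaded 1 h to steady state with 9 nM [3H]MPP+ in Krebs-phosphate buffer; test compound at various concentrations added for 30 min. Ended by rapid vacuum filtration and scintillation counting of filter-bound radioactivity. EC50 by non-linear regression; efficacy relative to maximal release by 10 μM tyramine.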
# [2] = target: norepinephrine transporters (NET) (Rattus norvegicus, UniProt Q63380); test: Transporter release assay, [3H]MPP+ via NET, rat brain synaptosomes; type: biochemical; settings: for Emax: read-out: NET release %Emax; for Times more potent than MDA at NET release / Times more potent than MDMA at NET release: ratio of EC50 values, synaptosomes; for NET release %Emax: % of maximal release defined with 10 μM tyramine
# In short: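 Male Sprague-Dawley rat whole brain minus striatum and cerebellum gave synaptosomes in 10% sucrose with 1 μM reserpine, 100 nM GBR12935 and citalopram. After 1 h preloading with 9 nM [3H]MPP+ in Krebs-phosphate buffer, incubated 30 min with varied test compound concentrations. Filtration, then scintillation counting of retained radioactivity. EC50 from non-linear regression; efficacy as % of 10 μM tyramine release.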
# [3] = target: serotonin transporters (SERT) (Rattus norvegicus, UniProt P31652); test: Transporter release assay, [3H]5-HT via SERT, rat brain synaptosomes; type: biochemical; settings: for Emax: read-out: SERT release %Emax; for SERT release %Emax: % of maximal release defined with 100 μM tyramine
# In short: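 Synaptosomes from whole brain minus striatum and cerebellum of male Sprague-Dawley rats, made in 10% sucrose with 1 μM reserpine plus 100 nM GBR12935 and nomifensine. Preloaded 1 h to steady state with 5 nM [3H]5-HT in Krebs-phosphate buffer, then incubated 5 min with test compound at various concentrations. Stopped by vacuum filtration; retained label counted by scintillation. EC50 from non-linear regression; efficacy as % of release by 100 μM tyramine.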
# [4] = system: extracellular 5-HT in nucleus accumbens; test: In vivo microdialysis in nucleus accumbens, dialysate 5-HT; set-up: species or system rat; settings: male rats
# In short: (§1)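 Male Sprague-Dawley rats (300–400 g) were fitted with a jugular catheter and a nucleus accumbens guide cannula under pentobarbital (60 mg/kg i.p.), with ≥1 week recovery. Probes (2×0.5 mm) were perfused with Ringers' at 0.6 μL/min overnight. 20-min dialysates were assayed by microbore HPLC-ECD. After three stable baselines: i.v. dose at time zero, threefold higher dose at 60 min. Saline 1 mL/kg controls; n = 7/group; % baseline; dose × time ANOVA, Bonferroni.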
# [5] = system: conscious male rats; test: Horizontal ambulation; type: in vivo, rat; settings: for Duration of behavioral activation (forward ambulation) post-injection: i.v.
# In short: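 Conscious, tethered male Sprague-Dawley rats (300–400 g) with jugular catheters were placed overnight in photobeam arenas during accumbens microdialysis. Horizontal-plane movement was counted in 20-min bins over 120 min. Two i.v. injections: first dose at time zero, threefold higher dose 60 min later. Saline (1 mL/kg) controls; n = 7/group. Data normalized to three preinjection bins; dose × time ANOVA versus saline with Bonferroni tests.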
# [6] = system: human transporters (DAT, SERT); settings: cited from earlier work; for DAT/SERT ratio in transfected cells: ref Luethi et al. 2019; for DAT/SERT ratio from uptake inhibition potencies: transfected HEK cells, human transporters, ref Rickli et al. 2015
# [7] = system: extracellular dopamine in nucleus accumbens; test: In vivo microdialysis in nucleus accumbens, dialysate dopamine; set-up: species or system rat; settings: male rats; for Peak increase of dialysate dopamine above baseline: 1.0 mg/kg i.v. given 60 min after 0.3 mg/kg
# In short: as §1
# [8] = system: dialysate dopamine in corpus striatum; settings: oral 0.08 mmol/kg (~17 mg/kg), male CD-1 mice, ref Fuwa et al. 2016; cited from earlier work
# [9] = system: dialysate 5-HT in corpus striatum; settings: ref Fuwa et al. 2016, cited from earlier work
# [10] = system: mice; settings: ref Dolan et al. (2017), cited from earlier work
# [11] = system: rats; settings: rats trained with MDMA 1.5 mg/kg i.p., ref Dolan et al. (2017), cited from earlier work
# [12] = 3 mg/kg i.v. given 60 min after 1 mg/kg
# [13] = ratio of EC50 values, synaptosomes
# [14] = 1.0 mg/kg i.v. given 60 min after 0.3 mg/kg
# Chain of serotonin transporters (SERT) (P31652 whole entry): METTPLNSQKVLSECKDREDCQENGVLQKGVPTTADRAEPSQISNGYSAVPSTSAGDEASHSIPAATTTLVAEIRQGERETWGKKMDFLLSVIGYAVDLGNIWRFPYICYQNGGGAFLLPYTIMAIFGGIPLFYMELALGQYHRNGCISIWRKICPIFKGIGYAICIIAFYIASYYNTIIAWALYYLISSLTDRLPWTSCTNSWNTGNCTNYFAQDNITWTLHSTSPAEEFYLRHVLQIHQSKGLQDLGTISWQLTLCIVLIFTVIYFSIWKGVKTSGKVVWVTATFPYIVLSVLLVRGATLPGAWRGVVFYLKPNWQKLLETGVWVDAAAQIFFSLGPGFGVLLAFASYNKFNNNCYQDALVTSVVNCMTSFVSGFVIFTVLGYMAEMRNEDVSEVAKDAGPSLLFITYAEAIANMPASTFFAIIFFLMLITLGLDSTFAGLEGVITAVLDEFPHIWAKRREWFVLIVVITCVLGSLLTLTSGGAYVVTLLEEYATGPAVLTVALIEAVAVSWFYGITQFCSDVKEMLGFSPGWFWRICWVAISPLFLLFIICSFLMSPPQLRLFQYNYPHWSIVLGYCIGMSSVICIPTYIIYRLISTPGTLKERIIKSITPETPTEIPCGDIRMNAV
# Chain of dopamine transporters (DAT) (P23977 whole entry): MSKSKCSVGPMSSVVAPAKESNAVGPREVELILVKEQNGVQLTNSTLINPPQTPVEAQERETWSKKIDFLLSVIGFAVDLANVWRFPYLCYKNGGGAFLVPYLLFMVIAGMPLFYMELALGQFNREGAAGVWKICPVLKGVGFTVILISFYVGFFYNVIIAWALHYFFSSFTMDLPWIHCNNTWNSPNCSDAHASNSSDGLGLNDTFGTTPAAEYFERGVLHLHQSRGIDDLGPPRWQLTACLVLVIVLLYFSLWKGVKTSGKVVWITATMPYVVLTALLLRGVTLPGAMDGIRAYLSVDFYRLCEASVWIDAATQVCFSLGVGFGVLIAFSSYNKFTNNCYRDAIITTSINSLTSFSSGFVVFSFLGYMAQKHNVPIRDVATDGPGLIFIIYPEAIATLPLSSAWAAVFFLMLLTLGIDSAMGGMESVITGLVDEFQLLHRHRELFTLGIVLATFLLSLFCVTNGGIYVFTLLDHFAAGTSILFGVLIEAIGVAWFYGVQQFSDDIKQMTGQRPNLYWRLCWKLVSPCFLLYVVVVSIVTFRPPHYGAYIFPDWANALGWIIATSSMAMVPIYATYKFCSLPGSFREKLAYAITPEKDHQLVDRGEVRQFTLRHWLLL
# Chain of norepinephrine transporters (NET) (Q63380 1-617): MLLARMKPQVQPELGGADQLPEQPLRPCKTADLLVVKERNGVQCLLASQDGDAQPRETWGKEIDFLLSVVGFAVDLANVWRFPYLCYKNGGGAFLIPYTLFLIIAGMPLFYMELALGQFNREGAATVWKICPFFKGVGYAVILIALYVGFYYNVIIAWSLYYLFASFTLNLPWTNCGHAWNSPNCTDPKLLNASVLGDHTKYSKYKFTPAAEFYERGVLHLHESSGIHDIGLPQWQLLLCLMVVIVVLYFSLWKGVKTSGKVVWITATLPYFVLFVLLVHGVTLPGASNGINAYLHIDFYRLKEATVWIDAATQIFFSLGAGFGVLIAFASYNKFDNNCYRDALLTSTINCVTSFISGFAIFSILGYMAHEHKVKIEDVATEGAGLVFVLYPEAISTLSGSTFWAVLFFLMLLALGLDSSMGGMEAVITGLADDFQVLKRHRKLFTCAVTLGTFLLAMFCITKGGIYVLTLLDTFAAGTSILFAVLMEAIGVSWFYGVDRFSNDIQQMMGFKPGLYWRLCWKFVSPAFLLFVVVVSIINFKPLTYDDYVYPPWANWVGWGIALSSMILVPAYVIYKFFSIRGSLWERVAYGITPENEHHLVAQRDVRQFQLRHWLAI
Compound,EC50 [1],Emax [1],EC50 [2],Emax [2],EC50 [3],Emax [3],Duration of behavioral activation (forward ambulation) post-injection [5],DAT/SERT ratio in transfected cells [6],Times more potent than MDA at DAT release [1],Times more potent than MDA at NET release [2],"Times more potent than MDA at SERT release [3, 13]",Peak increase of dialysate dopamine above baseline [7],"Peak effect on dialysate 5-HT above baseline [4, 14]","Peak effect on ambulation above baseline [5, 14]",DAT/SERT ratio from uptake inhibition potencies [6],DAT release %Emax [1],Times more potent than MDMA at DAT release [1],NET release %Emax [2],Times more potent than MDMA at NET release [2],SERT release %Emax [3],also measured
"CC(N)Cc1ccc2c(c1)OCO2 (racemic) [MDA, (±)-3,4-Methylenedioxyamphetamine HCl, reference compound]",106 ± 7 nM,104%,47 ± 7 nM,91%,162 ± 28 nM,109%,at least 2 h,0.25,–,–,–,–,–,–,–,–,–,–,–,–,"Peak effect on dialysate 5-HT above baseline ([4]; 1 mg/kg i.v., first dose): 4.6 fold; Peak effect on dialysate 5-HT above baseline [4, 12]: 11.2 fold; Fold less potent than 5-APB and 6-APB at increasing dialysate 5-HT ([4]; in vivo microdialysis, i.v.): 3 fold; Effect on locomotion vs saline (post hoc analysis) ([5]; 1 mg/kg i.v., first dose): did not significantly increase locomotion; Peak effect on ambulation above baseline [5, 12]: 30 fold; Ambulation above baseline at the 120 min point ([5]; 60 min after 3 mg/kg i.v.): about 18 fold"
"CNC(C)Cc1ccc2c(c1)OCO2 (racemic) [MDMA, (±)-3,4-methylenedioxymethamphetamine HCl, reference compound]",120 ± 8 nM,101%,90 ± 13 nM,99%,85 ± 16 nM,104%,–,0.12,–,–,–,–,–,–,–,–,–,–,–,–,–
"CC(N)Cc1ccc2occc2c1 (stereo not shown) [5-APB, 1-(1-Benzofuran-5-yl)propan-2-amine]",31 ± 3 nM,103%,21 ± 4 nM,103%,19 ± 2 nM,104%,at least 2 h,–,3.4 fold,2–3 times,8.5 fold,6.7 fold,17.7 fold,21 fold,0.05,–,–,–,–,–,"Times more potent than 5-MAPB at SERT release [3, 13]: 3.4 times; Effect on dialysate dopamine vs saline (post hoc test) ([7]; 0.3 mg/kg i.v.): failed to significantly increase dopamine levels; Increase of dialysate 5-HT ([4]; 20 min after 0.3 mg/kg i.v.): 5.7 fold; Dialysate 5-HT above baseline at the 120 min point ([4]; 120 min point, 60 min after 1.0 mg/kg i.v.): 11.3 fold; Ambulation above baseline at the 120 min point ([5]; 60 min after 1.0 mg/kg i.v.): 14.0 fold; Increase in dialysate dopamine [8]: 8 fold; Increase in dialysate 5-HT ([9]; oral 0.08 mmol/kg (~17 mg/kg), corpus striatum, male CD-1 mice): 23 fold; Time the rise in extracellular 5-HT was maintained post-injection ([9]; oral 0.08 mmol/kg, mice): up to 3 h; ED50 for increase of forward locomotion ([10]; i.p.): 3.27 mg/kg; Potency to stimulate activity, fold greater than that of MDMA ([10]; Gatch et al. 2019): at least 3 fold; ED50 to substitute for the MDMA stimulus cue ([11]; i.p.): 0.27 mg/kg; Substitution for the discriminative stimulus effects of MDMA [11]: fully substitutes"
CNC(C)Cc1ccc2occc2c1 (stereo not shown) [5-MAPB],–,–,–,–,–,–,–,–,–,–,–,–,–,–,–,103%,at least 3 times,99%,≥ 3.75 times,103%,"Times more potent than MDMA at SERT release [3, 13]: up to 2.5 times"
"CC(N)Cc1ccc2ccoc2c1 (stereo not shown) [6-APB, 1-(1-benzofuran-6-yl)propan-2-amine]",10 ± 1 nM,101%,14 ± 2 nM,98%,36 ± 5 nM,100%,at least 2 h,–,10 fold,2–3 times,4.5 fold,8.4 fold,16 fold,24 fold,0.29,–,–,–,–,–,Increase of dialysate dopamine ([7]; 20 min after 0.3 mg/kg i.v.): 2.6 fold; Increase of dialysate dopamine ([7]; 40 min after 0.3 mg/kg i.v.): 3.3 fold; Effect on locomotion vs saline (post hoc analysis) ([5]; 0.3 mg/kg i.v.): failed to result in significant increases in locomotion
CNC(C)Cc1ccc2ccoc2c1 (stereo not shown) [6-MAPB],–,–,–,–,–,–,–,–,–,–,–,–,–,–,–,106%,at least 3 times,100%,≥ 3.75 times,106%,"Times more potent than MDMA at SERT release [3, 13]: up to 2.5 times"
